What all share (assay type): in vivo, rat
Series [1] is described as follows: PCB 95 and OH-PCB tissue levels by GC-ECD. The procedure, abridged:
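Killed 4 h after last injection (~28 h post-PCB). Tissues homogenized with diatomaceous earth and extracted over Florisil. OH-PCBs analysed as methylated derivatives; splitless injection at 280°C; PCB 204 internal standard.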

Series [2] in a line: Enantioselective analysis of PCB 95 in tissues. The note with it: both experimental groups.
For series [3], the system named is CYP2B protein. Briefly: Western blot analysis of CYP2B protein in liver and cortex microsomes. Particulars: liver microsomes; 7 d exposure. Background: Immunoblotting shows a protein as a band on a membrane.
Setting [4] is: both experimental groups dosed with PCB 95.

Molecules are shown by their SMILES. Where a name gives a salt, the structure may show the parent alone.

`COc1c(Cl)cc(Cl)c(-c2cc(Cl)ccc2Cl)c1Cl` [3-103, 3-Methoxy-2,2′,4,5′,6-pentachlorobiphenyl]: the “detection of OH-PCB metabolite in blood and liver” value in series [1] (setting [4]) is listed as “detected”.
On the same count and under the same terms, the result for `COc1c(Cl)c(Cl)c(-c2cc(Cl)ccc2Cl)c(Cl)c1OC` [4,5-95, 4,5-dimethoxy-2,2′,3,5′,6-pentachlorobiphenyl] reads “detected”; that for `Oc1cc(Cl)c(-c2cc(Cl)ccc2Cl)c(Cl)c1Cl` [4-95, 2,2′,3,5′,6-pentachlorobiphenyl-4-ol], “detected”; that for `Oc1cc(Cl)c(-c2c(Cl)ccc(Cl)c2Cl)cc1Cl` [4′-95], “detected”.
Consider `Oc1cc(Cl)c(Cl)c(-c2cc(Cl)ccc2Cl)c1Cl` [5-95, 2,2′,3,5′,6-pentachlorobiphenyl-5-ol], for which, in series [1] (setting [4]), the “detection of OH-PCB metabolite in blood and liver” value is listed as “detected”; the “detection of metabolite in adipose tissue” value was “detected as a minor metabolite”.
`CN1CCC[C@H]1c1cccnc1` [Nicotine, (−)-Nicotine hydrogen tartrate salt, reference compound]: the “effect of nicotine co-exposure on levels of the parent compound PCB 95 in tissues” value in series [1] (nicotine 1 mg/kg/d s.c. 7 d plus PCB 95 6 mg/kg/d p.o., cortex, cerebellum, adipose, blood, liver, muscle) is “no effect”.
Consider `Clc1ccc(Cl)c(-c2c(Cl)ccc(Cl)c2Cl)c1` [PCB 95, 2,2′,3,5′,6-Pentachlorobiphenyl], for which the “rank order of tissue EF values for PCB 95” value in series [2] is “blood (sample pooled across experimental groups) > liver > muscle (samples pooled within experimental groups) > cortex > adipose”. In series [3], the “hepatic CYP2B protein levels relative to vehicle controls (densitometry, normalized to GAPDH)” value is reported as “neither nicotine nor PCB 95 alone changed hepatic CYP2B levels”.

These data come from publication PMC4658283 (Toxicology, 2015).
